Measured values gathered from unrelated publications.
Protocols differ between the studies behind these lines.
Target: D(2) dopamine receptor (DRD2, Homo sapiens, UniProt P14416)

Cc1cc(C)cc(NC(=O)CN2CCN(C(=O)c3ccco3)CC2)c1
inhibition (enzyme activity, inhibitor; 10 µM): 8.3%

CN1CCN(C(=O)C(C)(C)c2ccc(C(=O)Nc3cn4cc(-c5cc(C(C)(C)C)cc(C(C)(C)C)c5)ccc4n3)cc2)CC1
inhibition (ligand displacement; 10 µM): 57.5%

FC(F)(F)c1cccc(-c2ccc(CNCCCN3CCOCC3)o2)c1
inhibition (enzyme activity, inhibitor; 10 µM): 48.3%

c1cncc(OC[C@@H]2CN(CCN3CCc4ccccc43)CCO2)c1
inhibition (ligand displacement, radioligand; 10 µM): 20.9%

Cn1nc(C(=O)NCc2ccc(C(=O)O)cc2)cc1-c1ccc2[nH]ccc2c1
inhibition (ligand displacement; 10 µM): -14.4%

CCOc1ccc(CNCC(O)c2ccccc2)cc1Br (stereo not shown)
inhibition (enzyme activity, inhibitor; 10 µM): 36.2%

Cc1nc2cc(OCCCCN3CCN(c4cccc5c4OCCO5)CC3)ccc2s1
Emax (β-arrestin recruitment, agonist; HTLA): 35%

COc1cccc(OC[C@H]2CN(CCN3CCc4ccccc43)CCO2)c1
inhibition (ligand displacement, radioligand; 10 µM): 31.5%

O=C(NCCN1CCN(C(=O)c2ccccc2)CC1)C(=O)Nc1ccccc1
inhibition (enzyme activity, inhibitor; 10 µM): 6.4%

Cc1ccc(OC[C@@H]2CN(CCN3CCc4ccccc43)CCO2)cn1
inhibition (ligand displacement, radioligand; 10 µM): 18.8%

O=C(CCCN1CCC(O)(c2ccc(Br)cc2)CC1)c1ccc(F)cc1
koff (binding): 0.00742 s⁻¹

Cc1cc(NC(=O)c2cccc(S(F)(F)(F)(F)F)c2)cc(-n2ccn3nc(-c4cccnc4)cc23)c1
inhibition (ligand displacement, radioligand; 10 µM): 12.3%

Cc1ccnc(OC[C@H]2CN(CC(=O)N3CCc4ccccc43)CCO2)c1
inhibition (ligand displacement, radioligand; 10 µM): -7.3%

Nc1nonc1C(=O)NCCNCc1cccc(OCc2ccccc2F)c1
inhibition (enzyme activity, inhibitor; 10 µM): 6.52%

O=C(CN1CCO[C@H](COc2ccccc2)C1)N1CCc2ccccc21
inhibition (ligand displacement, radioligand; 10 µM): 13.6%

CCS(=O)(=O)c1cc2cc(C[C@](O)(CC(C)(C)c3ccc(F)cc3C(N)=O)C(F)(F)F)[nH]c2cn1
inhibition (ligand displacement; 10 µM): -12.2%

Cc1cccc(N2CCN(CC(O)COc3ccc4ccccc4c3)CC2)c1C (stereo not shown)
inhibition (enzyme activity, inhibitor; 10 µM): 24.4%

CCOc1cc(N2C3COCC2CN(C(=O)[C@H]2C[C@H](O)CN2c2ccc(Cl)cc2)C3)ccc1Cl
inhibition (cell-free assay; 10 µM): 7.26%

O=C(CN1CCO[C@@H](COc2ccccn2)C1)N1CCc2ccccc21
inhibition (ligand displacement, radioligand; 10 µM): -15.6%

O=c1nc(-c2ccccn2)sc2ccccc12
inhibition (ligand displacement; 10 µM): 22.9%

NS(=O)(=O)c1ccc(CCNCc2ccc(OCc3cccs3)cc2)cc1
inhibition (enzyme activity, inhibitor; 10 µM): 23.9%

O=C(NCc1ncc(C(F)(F)F)cc1Cl)c1ccc2c(c1)C1(CCS(=O)(=O)CC1)[C@@H](C1CC1)N2S(=O)(=O)c1ccc(F)cc1
inhibition (ligand displacement; 10 µM): -8.4%

O=C(CN1CCN(c2ccc(F)cc2)CC1)Nc1cc(Cl)cc(Cl)c1
inhibition (enzyme activity, inhibitor; 10 µM): 13.6%

Clc1cncc(OC[C@@H]2CN(CCN3CCc4ccccc43)CCO2)c1
inhibition (ligand displacement, radioligand; 10 µM): 60%

CC(=O)Nc1c(C(C)=O)c(=O)n(C)c2nc(-c3ccc(Cl)cc3Cl)c(-c3ccc(Cl)cc3)cc12
inhibition (cell-free assay; 10 µM): 5.73%
